# This excerpt belongs to a sample that is enriched for hits.
# T cruzi intra: blocks T. cruzi growth inside host cells. intracellular Trypanosoma cruzi in host cells, plate reader. activity score (inhibition), % at 5.01 µM. 22,000 tested, 4.9% active. AID 651903; in the data active = activity score above about 55%;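 also: parasites and compound incubated about four days before reading; 0% = median of neutral control wells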
# A1 apoptosis 2: compounds inhibiting A1, read as caspase activation | MEF A1-2A-BIM cells, caspase-Glo luminescence, 3 h; percent of clofoctol response, DMSO zero | caspase activation, % (concentration not given with the values) | 24,000 tested, under 10 active | AID 2465; in the data active = caspase activation above about 5.9%
#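 System: mouse embryonic fibroblasts co-expressing A1 and BIM (A1-2A-BIM), primed for A1 dependence; amount: 2500 cells/well; doses: 50 nL pinned compound; schedule: cells settled overnight, compound exposure 3 h at 37 °C, 5% CO2; detection: Caspase-Glo 3/7 luminescence, 1 h at room temperature; read-out: Caspase-3/7 activation, seen as rise in luminescence signal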
# INS-1E ATP HTS: INS-1E beta cell protection from cytokine death. protection from cytokine-induced ATP loss, % at 10 µM. 20,000 tested, 0.1% active. INS-1E cytokine-induced death, ATP luminescence, 48 h; normalised: neutral wells 0, positive control 100;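 active = mean replicate protection from cytokine-induced ATP loss at least 50% and at least 75% of replicates each reaching 50%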
#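 Material: INS-1E rat cells; Quantity: 8000 cells/well; Buffer or medium: phenol-red-free RPMI with 5% fetal bovine serum; Probe or stimulus: cytokine cocktail of IFN-γ, TNF-α and IL-1β; Compound dosing: single test concentration per compound, delivered by pin transfer; Incubation: 48 h co-treatment, 10 min post-lysis read; Signal: CellTiter-Glo luminescence.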
# Starred values were filed as active, the others as inactive; . = not tested or not shown.
SMILES,T cruzi intra,A1 apoptosis 2,INS-1E ATP HTS
COc1ccc(S(=O)(=O)Nc2cccc3c2O[C@H](CN(C)Cc2ccc(C(=O)Nc4ccccc4N)cc2)[C@H](C)CN([C@H](C)CO)C3=O)cc1,51,0,15
C[C@H](CO)N1C[C@H](C)[C@@H](CN(C)C(=O)NC2CCCCC2)Oc2ccc(NC(=O)Nc3ccc(F)cc3)cc2CC1=O,.,0,.
COc1ccc(S(=O)(=O)N(C)C[C@@H]2Oc3ncc(C#Cc4ccc(OC)c(OC)c4)cc3C(=O)N([C@H](C)CO)C[C@@H]2C)cc1,43,-1,.
C[C@H](CO)N1C[C@H](C)[C@H](CN(C)Cc2ccc(C(F)(F)F)cc2)Oc2ccc(NC(=O)Nc3ccc(F)cc3)cc2C1=O,58*,-2,.
Cc1ccc(S(=O)(=O)Nc2ccc3c(c2)CC(=O)N([C@H](C)CO)C[C@@H](C)[C@H](CN(C)Cc2ccc4c(c2)OCO4)O3)cc1,61*,1,0
C[C@@H]1CN([C@@H](C)CO)C(=O)c2cccc(NS(=O)(=O)c3cccs3)c2O[C@@H]1CN(C)S(=O)(=O)c1ccc(Cl)cc1,27,-1,-54
COc1cccc(OC)c1/C=N/NC(=O)c1cccc(C(=O)NO)c1,4,.,16
C[C@H](CO)N1C[C@H](C)[C@H](CN(C)S(=O)(=O)c2cn(C)cn2)Oc2ccc(NC(=O)Nc3cccc4ccccc34)cc2C1=O,-15,0,8
C[C@H]1CN([C@@H](C)CO)C(=O)c2cc(NS(=O)(=O)c3ccccc3)ccc2O[C@@H]1CN(C)Cc1ccc(Cl)c(Cl)c1,62*,.,-7
C[C@@H]1CN([C@H](C)CO)C(=O)c2cccc(NC(=O)CCCCCC(=O)Nc3ccccc3N)c2O[C@@H]1CN(C)Cc1ccccc1,-32,.,1
CNC[C@H]1Oc2c(NC(=O)Nc3ccc(F)cc3)cccc2C(=O)N([C@H](C)CO)C[C@H]1C,-40,.,4
C[C@H](CO)N1C[C@H](C)[C@H](CN(C)C)Oc2ncc(C#CCN(C)C)cc2C1=O,-15,.,.
C[C@H](CO)N1C[C@H](C)[C@H](CN(C)S(=O)(=O)c2ccc(F)cc2)Oc2ccc(NC(=O)Nc3ccc(C(F)(F)F)cc3)cc2C1=O,14,-2,.
C[C@H]1CN([C@@H](C)CO)C(=O)Cc2cc(NS(=O)(=O)c3ccc(Cl)cc3)ccc2O[C@@H]1CN(C)Cc1ccc(Cl)c(Cl)c1,35,.,4
C[C@H](CO)N1C[C@H](C)[C@H](CN(C)CC2CC2)Oc2c(NS(=O)(=O)c3cn(C)cn3)cccc2C1=O,-7,-2,1
C[C@H](CO)N1C[C@H](C)[C@H](CN(C)C(=O)Nc2ccccc2)Oc2ncc(C#CC(C)(C)O)cc2C1=O,-6,0,1
C[C@@H]1CN([C@@H](C)CO)C(=O)c2cccc(NC(=O)c3ccc(-c4nccs4)cc3)c2O[C@@H]1CN(C)C(=O)Nc1ccc(C(F)(F)F)cc1,66*,-1,-87
C[C@@H]1CCCCO[C@H](CN(C)C(=O)C2CCCCC2)[C@H](C)CN([C@@H](C)CO)C(=O)c2cc(NC(=O)c3ccccc3)ccc2O1,.,0,.
C[C@H]1CN([C@@H](C)CO)C(=O)c2cccc(NS(=O)(=O)c3ccccc3)c2O[C@H]1CN(C)Cc1ccc(-c2ccccc2)cc1,37,.,-30
COc1ccc(NC(=O)Nc2cccc3c2O[C@H](CN(C)Cc2ccncc2)[C@H](C)CN([C@@H](C)CO)C3=O)cc1,-18,0,1
COc1cc(Cl)c(/C=N\NC(=O)CCCCC(=O)NO)c(Cl)c1OC,18,-1,68*
C[C@H](CO)N1C[C@H](C)[C@H](CN(C)Cc2ccc(Oc3ccccc3)cc2)Oc2c(NC(=O)Nc3ccc(F)cc3)cccc2C1=O,-13,-1,-9
COc1ccc(NC(=O)Nc2ccc3c(c2)C(=O)N([C@H](C)CO)C[C@H](C)[C@H](CN(C)Cc2ccc(C(=O)Nc4ccccc4N)cc2)O3)cc1,17,2,-9
CCOc1cccc(/C=N/NC(=O)CCCCC(=O)NO)c1OCC,-7,-1,81*
C[C@@H]1CN([C@@H](C)CO)C(=O)Cc2cc(NC(=O)Nc3ccc(C(F)(F)F)cc3)ccc2O[C@@H]1CN(C)Cc1ccc(C(=O)Nc2ccccc2N)cc1,84*,.,-28
SMILES,T cruzi intra,A1 apoptosis 2,INS-1E ATP HTS
COc1ccc(S(=O)(=O)N(C)C[C@H]2Oc3ccc(NC(=O)Nc4cccc5ccccc45)cc3C(=O)N([C@@H](C)CO)C[C@H]2C)cc1,62*,.,-9
O=C(N/N=C/c1cc(Br)cc(Br)c1O)c1ccccn1,78*,.,-42
C[C@@H]1CN([C@H](C)CO)C(=O)c2cc(NC(=O)Cc3cn(C)c4ccccc34)ccc2O[C@H]1CN(C)C(=O)Nc1ccc(C(F)(F)F)cc1,9,.,-6
Cc1ccc(S(=O)(=O)N(C)C[C@H]2Oc3c(NC(=O)Nc4cccc5ccccc45)cccc3C(=O)N([C@H](C)CO)C[C@H]2C)cc1,39,1,10
C[C@@H]1CN([C@H](C)CO)C(=O)Cc2cc(NC(=O)Cc3cn(C)c4ccccc34)ccc2O[C@@H]1CN(C)CC1CCCCC1,21,0,1
Cc1ccc(S(=O)(=O)Nc2ccc3c(c2)CC(=O)N([C@H](C)CO)C[C@@H](C)[C@@H](CN(C)CC2CCCCC2)O3)cc1,26,.,-6
Cc1ccc(S(=O)(=O)Nc2ccc3c(c2)CC(=O)N([C@H](C)CO)C[C@@H](C)[C@@H](CN(C)S(=O)(=O)c2ccccc2)O3)cc1,69*,.,1
C[C@H]1CN([C@@H](C)CO)C(=O)c2cccc(NS(=O)(=O)c3ccccc3)c2O[C@@H]1CN(C)Cc1ccc(-c2ccccc2)cc1,1,2,-5
Cc1ccc(S(=O)(=O)Nc2ccc3c(c2)C(=O)N([C@@H](C)CO)C[C@@H](C)[C@@H](CN(C)C(=O)Nc2ccc(C(F)(F)F)cc2)O3)cc1,68*,1,-25
Cc1ccc(S(=O)(=O)Nc2ccc3c(c2)C(=O)N([C@H](C)CO)C[C@@H](C)[C@@H](CN(C)Cc2ccc(-c4ccccc4)cc2)O3)cc1,30,3,-20
C[C@H]1CN([C@@H](C)CO)C(=O)c2cccc(NS(=O)(=O)c3ccccc3)c2O[C@@H]1CN(C)C(=O)Nc1ccccc1,-24,0,6
CC(C)NC(=O)Nc1ccc2c(c1)C(=O)N([C@H](C)CO)C[C@H](C)[C@H](CN(C)C(=O)Nc1ccc(F)cc1)O2,0,.,3
C[C@H](CO)N1C[C@H](C)[C@@H](CN(C)S(=O)(=O)c2ccc(Cl)cc2)Oc2c(NC(=O)c3ccc(-c4nccs4)cc3)cccc2C1=O,30,.,2
Cc1noc(C)c1S(=O)(=O)N(C)C[C@@H]1Oc2ccc(NC(=O)Cc3cn(C)c4ccccc34)cc2CC(=O)N([C@H](C)CO)C[C@H]1C,.,0,.
C[C@H]1CN([C@@H](C)CO)C(=O)Cc2cc(NC(=O)Nc3ccc(C(F)(F)F)cc3)ccc2O[C@H]1CN(C)Cc1ccncc1,68*,2,-1

# Assay outcomes (PubChem)
